This is an account of results in ChEMBL document CHEMBL1255454, “Systematic approach to optimizing specifically targeted antimicrobial peptides against Streptococcus mutans” (2010).

The subject of one test is Enterococcus faecalis. Kind of test: Antimicrobial activity against Enterococcus faecalis after 16 to 20 hrs by broth microdilution assay. The class given is functional. In short, it runs like this: (§1)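 Broth microdilution. Twofold peptide dilutions were made in 50% BHI–50% sterile water for oral streptococci and in 1× Mueller-Hinton broth for the other bacteria. First round 500 to 0.97 µg/ml; a second round of 64 to 0.5 µg/ml was run in some cases, reporting its mode. Inoculum ~1 × 10^5 CFU/ml, 37°C for 16–20 h. Read A600; MIC taken as complete inhibition or ≥90% turbidity reduction versus peptide-free control.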

A further test relates to Streptococcus sobrinus. Nature of the test: Antimicrobial activity against Streptococcus sobrinus ATCC 33478 after 16 to 20 hrs by broth microdilution assay. The class given is functional. An outline of the steps: as §1
Another test concerns Streptococcus sanguinis. Nature of the test: Antimicrobial activity against Streptococcus sanguinis NY101 after 16 to 20 hrs by broth microdilution assay. It counts as functional. In short, it runs like this: as §1
The next test relates to Staphylococcus aureus. Kind of test: Antimicrobial activity against methicillin-resistant Staphylococcus aureus after 16 to 20 hrs by broth microdilution assay. The class given is functional. In short, it runs like this:
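MRSA grown aerobically in BHI at 37°C. Broth microdilution: 2-fold peptide dilutions in 1× Mueller-Hinton broth, first round 500 to 0.97 µg/ml; if activity below 62.5 µg/ml, sometimes a second round at 64 to 0.5 µg/ml, reporting the mode. Inoculum ~1 × 10^5 CFU/ml, 37°C for 16-20 h. A600 read. MIC = lowest concentration giving complete inhibition or ≥90% turbidity reduction versus peptide-free control.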

For another test, the system named is Escherichia coli. Kind of test: Antimicrobial activity against Escherichia coli W3110 after 16 to 20 hrs by broth microdilution assay. It counts as functional. In short, it runs like this: as §1
The test system of test [1] is Streptococcus mutans. Kind of test: Antimicrobial activity against Streptococcus mutans UA159 after 16 to 20 hrs by broth microdilution assay. The class given is functional. In short, it runs like this: as §1
The subject of the next test is Pseudomonas aeruginosa. Kind of test: Antimicrobial activity against Pseudomonas aeruginosa PAK after 16 to 20 hrs by broth microdilution assay. It counts as functional. In short, it runs like this: as §1
The subject of test [2] is Streptococcus mutans. Kind of test: Antimicrobial activity against Streptococcus mutans UA159 assessed as inhibition of bacterial biofilm formation at 25 uM after 3 mins by fluorescence assay. It counts as functional. In short, it runs like this: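 S. mutans UA159 overnight culture was diluted 1:5,000 in TH with 1% sucrose and grown as biofilm for 24 h. Biofilms were exposed 3 min at room temperature to 25 µM fluorescein-labelled peptide in HEPES/NaHCO3/NaCl/MgCl2 buffer with 0.1% CTAB, pH 7.4, then washed twice. Green fluorescence images were taken and biofilm-associated green pixels quantified as binding intensity units.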

The nature of test [3]: Antimicrobial activity against Streptococcus gordonii Challis DL1 after 16 to 20 hrs by broth microdilution assay. The class given is functional, Streptococcus gordonii str. Challis. An outline of the steps:
as §1

In the next test the test system is Streptococcus mitis. Kind of test: Antimicrobial activity against Streptococcus mitis ATCC 903 after 16 to 20 hrs by broth microdilution assay. The class given is functional. In short, it runs like this:
as §1

Converted amounts (≈) assume the structure as drawn. The source made the active and inactive calls. No cut-off for these calls is given here. Square brackets hold non-standard residues; d marks the D form. Peptide text beside a SMILES is read from it. Aoc = NCCCCCCCC(=O)O

With `CC[C@H](C)[C@H](NC(=O)[C@H](Cc1ccccc1)NC(=O)[C@H](Cc1cnc[nH]1)NC(=O)[C@H](CCCCN)NC(=O)[C@@H](NC(=O)[C@H](Cc1ccccc1)NC(=O)[C@@H]1CCCN1C(=O)[C@H](Cc1ccc(O)cc1)NC(=O)[C@@H]1CCCN1C(=O)[C@H](Cc1ccccc1)NC(=O)[C@@H](Cc1cnc[nH]1)NC(=O)[C@@H](CC(C)C)NC(=O)[C@@H](Cc1cnc[nH]1)NC(=O)[C@@H](Cc1ccccc1)NC(=O)[C@@H](Cc1cnc[nH]1)NC(=O)[C@H](N)Cc1ccccc1)[C@@H](C)CC)C(=O)N[C@@H](Cc1cnc[nH]1)C(=O)N[C@@H](CCCNC(=N)N)C(=O)N[C@@H](Cc1ccccc1)C(N)=O`, the MIC against Enterococcus faecalis is 250 µg/mL (≈ 97.4 µM); in the test on Streptococcus sobrinus, 62.5 µg/mL (≈ 24.3 µM); with Streptococcus sanguinis, 62.5 µg/mL (≈ 24.3 µM); with Staphylococcus aureus it was more than 500 µg/mL; against Escherichia coli, 125 µg/mL (≈ 48.7 µM); with Streptococcus mutans [1], 32 µg/mL (≈ 12.5 µM). The same compound yielded an MIC against Pseudomonas aeruginosa of 125 µg/mL (≈ 48.7 µM).
Take H-FHFHLHF-NH2: the minimum inhibitory concentration (MIC) in the test with Enterococcus faecalis was 16 µg/mL; with Streptococcus sanguinis, 16 µg/mL; against Staphylococcus aureus, 32 µg/mL; with Escherichia coli it was 8 µg/mL; against Streptococcus mutans [1], 8 µg/mL; against Pseudomonas aeruginosa, 16 µg/mL. For the same compound, in the test with Streptococcus mutans [2], the inhibition entry is “Active”.
`CC[C@H](C)[C@H](NC(=O)[C@H](Cc1ccccc1)NC(=O)[C@H](Cc1cnc[nH]1)NC(=O)[C@H](CCCCN)NC(=O)[C@@H](NC(=O)[C@@H](N)Cc1ccccc1)[C@@H](C)CC)C(=O)N[C@@H](Cc1cnc[nH]1)C(=O)N[C@@H](CCCNC(=N)N)C(=O)N[C@@H](Cc1ccccc1)C(=O)NCCCCCCCC(=O)N[C@@H](CCCNC(=N)N)C(=O)N[C@@H](Cc1c[nH]c2ccccc12)C(=O)N[C@@H](CCCNC(=N)N)C(=O)N[C@@H](CCCNC(=N)N)C(=O)N[C@@H](CC(C)C)C(=O)N[C@@H](CC(C)C)C(=O)N[C@@H](CCCCN)C(=O)N[C@@H](CCCCN)C(=O)N[C@@H](CC(C)C)C(=O)N[C@@H](Cc1cnc[nH]1)C(=O)N[C@@H](Cc1cnc[nH]1)C(=O)N[C@@H](CC(C)C)C(=O)N[C@@H](CC(C)C)C(=O)N[C@@H](Cc1cnc[nH]1)C(N)=O` (H-FIKHFIHRF[Aoc]RWRRLLKKLHHLLH-NH2): the MIC in test [3] was determined as 32 µg/mL (≈ 9.78 µM); in the test on Streptococcus sanguinis it was 32 µg/mL (≈ 9.78 µM); against Staphylococcus aureus it was 62.5 µg/mL (≈ 19.1 µM); against Streptococcus mitis, 32 µg/mL (≈ 9.78 µM); against Streptococcus mutans [1], 16 µg/mL (≈ 4.89 µM); in the test with Pseudomonas aeruginosa, 62.5 µg/mL (≈ 19.1 µM). In the test with Streptococcus mutans [2], the inhibition entry was “Active”.
On to H-FHFHLHFGGGFIKHFIHRF-NH2, for which the minimal inhibitory concentration (MIC) in the test on Enterococcus faecalis stood at 62.5 µg/mL; against Streptococcus sobrinus, 62.5 µg/mL; against Streptococcus sanguinis it was 62.5 µg/mL; against Staphylococcus aureus, 125 µg/mL; in the test on Escherichia coli it was 62.5 µg/mL; against Streptococcus mutans [1], 32 µg/mL. The lowest concentration to inhibit growth in the test on Pseudomonas aeruginosa (MIC) was 62.5 µg/mL.
Consider H-FHFHLHFASASAFIKHFIHRF-NH2, for which the MIC in the test with Enterococcus faecalis came to 62.5 µg/mL; in the test on Streptococcus sobrinus, 32 µg/mL; against Streptococcus sanguinis, 32 µg/mL; in the test with Staphylococcus aureus, 62.5 µg/mL; in the test on Escherichia coli, 62.5 µg/mL; in the test on Streptococcus mutans [1], 16 µg/mL. The compound further returned an MIC against Pseudomonas aeruginosa of 125 µg/mL.
With H-FHFHLHFPSPSPFIKHFIHRF-NH2, the MIC against Enterococcus faecalis is 250 µg/mL; against Streptococcus sobrinus, 125 µg/mL; against Streptococcus sanguinis it was 125 µg/mL; against Staphylococcus aureus, more than 500 µg/mL; in the test with Escherichia coli, 62.5 µg/mL; against Streptococcus mutans [1] it was 32 µg/mL. For the same compound, the MIC in the test with Pseudomonas aeruginosa stood at 125 µg/mL.
For the compound H-FIKHFIHRFSATRWRRLLKKLHHLLH-NH2, the MIC in test [3] was 32 µg/mL; with Streptococcus sanguinis, 32 µg/mL; in the test with Staphylococcus aureus, 16 µg/mL; against Streptococcus mitis, 32 µg/mL; with Streptococcus mutans [1] it was 16 µg/mL; in the test with Pseudomonas aeruginosa, 32 µg/mL. Further, the inhibition result in the test with Streptococcus mutans [2] is “Active”.
As for H-RWRRLLKKLHHLLHSATFIKHFIHRF-NH2, the MIC came out at 16 µg/mL in [3]; 16 µg/mL in the test on Streptococcus sanguinis; 32 µg/mL against Staphylococcus aureus; 16 µg/mL in the test on Streptococcus mitis; 8 µg/mL against Streptococcus mutans [1]; 32 µg/mL against Pseudomonas aeruginosa. For the same compound, in the test with Streptococcus mutans [2], the inhibition entry is “Active”.
